ChEMBL document CHEMBL3045579, “Herbicidal activity of cineole derivatives” (2010)
Activity calls are given as the source filed them.

Assays:
Radish [1] = experiment: Pre-emergence herbicidal activity against Raphanus sativus var.Long scarlet (radish) seeds assessed as root length at 0.1 mol/l at 25 degC after 72 hr by laboratory-based agar medium bioassay relative to 1,8-Cineole; assay type: functional
Procedure, shortened: (§1)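 Agar-plate assay as above: compound in organic solvent evaporated onto Ca/B water agar, 10 seeds × 5 dishes, 72 h at 25 °C in light. Germination, root length or shoot length at 0.1 mol L^-1 expressed relative to 1,8-cineole.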

Radish [2] = experiment: Pre-emergence herbicidal activity against Raphanus sativus var.Long scarlet (radish) seeds assessed as concentration required to suppress root growth at 25 degC after 72 hr by laboratory-based agar medium bioassay; assay type: functional
Radish [3] = experiment: Pre-emergence herbicidal activity against Raphanus sativus var.Long scarlet (radish) seeds assessed as concentration required to suppress shoot growth at 25 degC after 72 hr by laboratory-based agar medium bioassay; assay type: functional
Radish [4] = experiment: Pre-emergence herbicidal activity against Raphanus sativus var.Long scarlet (radish) seeds assessed as seed germination at 0.1 mol/l at 25 degC after 72 hr by laboratory-based agar medium bioassay relative to control; assay type: functional
Procedure, shortened: (§2)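 Solutions tested at 1 to 1 × 10^-4 mol L^-1. 10 seeds/dish, 5 randomized replicate dishes angled ~70°. Incubated 72 h at 25 °C in light. Solvent and no-solvent controls. Germination, root length and shoot length recorded.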

Radish [5] = experiment: Pre-emergence herbicidal activity against Raphanus sativus var.Long scarlet (radish) seeds assessed as shoot length at 0.1 mol/l at 25 degC after 72 hr by laboratory-based agar medium bioassay relative to 1,8-Cineole; assay type: functional; procedure, shortened: as §1
Radish [6] = experiment: Pre-emergence herbicidal activity against Raphanus sativus var.Long scarlet (radish) seeds assessed as shoot growth inhibition at 1 mol/l at 25 degC after 72 hr by laboratory-based agar medium bioassay; assay type: functional, organism-based; procedure, shortened: as §2
Radish [7] = experiment: Pre-emergence herbicidal activity against Raphanus sativus var.Long scarlet (radish) seeds assessed as seed germination at 0.1 mol/l at 25 degC after 72 hr by laboratory-based agar medium bioassay relative to 1,8-Cineole; assay type: functional; procedure, shortened: as §1
Radish [8] = experiment: Pre-emergence herbicidal activity against Raphanus sativus var.Long scarlet (radish) seeds assessed as shoot length at 0.1 mol/l at 25 degC after 72 hr by laboratory-based agar medium bioassay relative to control; assay type: functional; procedure, shortened: as §2
Radish [9] = experiment: Pre-emergence herbicidal activity against Raphanus sativus var.Long scarlet (radish) seeds assessed as concentration required to suppress seed germination at 25 degC after 72 hr by laboratory-based agar medium bioassay; assay type: functional
Radish [10] = experiment: Pre-emergence herbicidal activity against Raphanus sativus var.Long scarlet (radish) seeds assessed as root length at 0.1 mol/l at 25 degC after 72 hr by laboratory-based agar medium bioassay relative to control; assay type: functional; procedure, shortened: as §2
Lolium rigidum [11] = experiment: Pre-emergence herbicidal activity against Lolium rigidum seeds assessed as concentration required to suppress root growth at 25 degC after 72 hr by filter paper bioassay; assay type: functional
Procedure, shortened: (§3)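 Two seed-plate formats. Filter paper: sterile paper wetted with 1 mL aqueous solution containing 3.4 × 10^-4 g mL^-1 Tween 80, dish sealed and flat. 10 seeds/dish, 5 dishes per concentration. Incubated 72 h at 25 °C under light. Threshold taken by one-way ANOVA at P = 0.05.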

Radish [12] = experiment: Pre-emergence herbicidal activity against Raphanus sativus var.Long scarlet (radish) seeds assessed as root length at 0.1 mol/l at 25 degC after 72 hr by filter paper bioassay relative to control; assay type: functional
Procedure, shortened: (§4)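 Seeds on sterile filter paper wetted with 1 mL aqueous solution containing 3.4 × 10^-4 g mL^-1 Tween 80. Eucalyptus oil tested at 0.0154 g mL^-1, giving about 0.1 mol L^-1 1,8-cineole. Dishes sealed and kept flat. 10 seeds/dish, 5 dishes. Incubated 72 h at 25 °C under 135–195 μE m^-2 s^-1 light. Germination, root length or shoot length compared with control.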

Radish [13] = experiment: Pre-emergence herbicidal activity against Raphanus sativus var.Long scarlet (radish) seeds assessed as concentration required to suppress seed germination at 25 degC after 72 hr by filter paper bioassay; assay type: functional; procedure, shortened: as §3
Radish [14] = experiment: Pre-emergence herbicidal activity against Raphanus sativus var.Long scarlet (radish) seeds assessed as shoot length at 0.1 mol/l at 25 degC after 72 hr by filter paper bioassay relative to control; assay type: functional; procedure, shortened: as §4
Lolium rigidum [15] = experiment: Pre-emergence herbicidal activity against Lolium rigidum seeds assessed as seed germination at 0.1 mol/l at 25 degC after 72 hr by filter paper bioassay relative to control; assay type: functional; procedure, shortened: as §4
Lolium rigidum [16] = experiment: Pre-emergence herbicidal activity against Lolium rigidum seeds assessed as concentration required to suppress shoot growth at 25 degC after 72 hr by filter paper bioassay; assay type: functional; procedure, shortened: as §3
Radish [17] = experiment: Pre-emergence herbicidal activity against Raphanus sativus var.Long scarlet (radish) seeds assessed as concentration required to suppress root growth at 25 degC after 72 hr by filter paper bioassay; assay type: functional; procedure, shortened: as §3
Radish [18] = experiment: Pre-emergence herbicidal activity against Raphanus sativus var.Long scarlet (radish) seeds assessed as concentration required to suppress shoot growth at 25 degC after 72 hr by filter paper bioassay; assay type: functional; procedure, shortened: as §3
Lolium rigidum [19] = experiment: Pre-emergence herbicidal activity against Lolium rigidum seeds assessed as shoot length at 0.1 mol/l at 25 degC after 72 hr by filter paper bioassay relative to control; assay type: functional; procedure, shortened: as §4
Radish [20] = experiment: Pre-emergence herbicidal activity against Raphanus sativus var.Long scarlet (radish) seeds assessed as seed germination at 0.1 mol/l at 25 degC after 72 hr by filter paper bioassay relative to control; assay type: functional; procedure, shortened: as §4
Lolium rigidum [21] = experiment: Pre-emergence herbicidal activity against Lolium rigidum seeds assessed as root length at 0.1 mol/l at 25 degC after 72 hr by filter paper bioassay relative to control; assay type: functional; procedure, shortened: as §4
Lolium rigidum [22] = experiment: Pre-emergence herbicidal activity against Lolium rigidum seeds assessed as concentration required to suppress seed germination at 25 degC after 72 hr by filter paper bioassay; assay type: functional; procedure, shortened: as §3
Lolium rigidum [23] = experiment: Pre-emergence herbicidal activity against Lolium rigidum seeds assessed as root length at 0.1 mol/l at 25 degC after 72 hr by laboratory-based agar medium bioassay relative to control; assay type: functional; procedure, shortened: as §2
Lolium rigidum [24] = experiment: Pre-emergence herbicidal activity against Lolium rigidum seeds assessed as seed germination at 0.1 mol/l at 25 degC after 72 hr by laboratory-based agar medium bioassay relative to 1,8-Cineole; assay type: functional; procedure, shortened: as §1
Lolium rigidum [25] = experiment: Pre-emergence herbicidal activity against Lolium rigidum seeds assessed as shoot length at 0.1 mol/l at 25 degC after 72 hr by laboratory-based agar medium bioassay relative to 1,8-Cineole; assay type: functional; procedure, shortened: as §1
Lolium rigidum [26] = experiment: Pre-emergence herbicidal activity against Lolium rigidum seeds assessed as concentration required to suppress root growth at 25 degC after 72 hr by laboratory-based agar medium bioassay; assay type: functional
Lolium rigidum [27] = experiment: Pre-emergence herbicidal activity against Lolium rigidum seeds assessed as concentration required to suppress shoot growth at 25 degC after 72 hr by laboratory-based agar medium bioassay; assay type: functional
Lolium rigidum [28] = experiment: Pre-emergence herbicidal activity against Lolium rigidum seeds assessed as concentration required to suppress seed germination at 25 degC after 72 hr by laboratory-based agar medium bioassay; assay type: functional
Lolium rigidum [29] = experiment: Pre-emergence herbicidal activity against Lolium rigidum seeds assessed as shoot length at 0.1 mol/l at 25 degC after 72 hr by laboratory-based agar medium bioassay relative to control; assay type: functional; procedure, shortened: as §2
Lolium rigidum [30] = experiment: Pre-emergence herbicidal activity against Lolium rigidum seeds assessed as seed germination at 0.1 mol/l at 25 degC after 72 hr by laboratory-based agar medium bioassay relative to control; assay type: functional; procedure, shortened: as §2
Radish [31] = experiment: Pre-emergence herbicidal activity against Raphanus sativus var.Long scarlet (radish)seeds assessed as seed germination inhibition at 25 degC after 72 hr by laboratory-based agar medium bioassay; assay type: functional, organism-based; procedure, shortened: as §2
Lolium rigidum [32] = experiment: Pre-emergence herbicidal activity against Lolium rigidum seeds assessed as root length at 0.1 mol/l at 25 degC after 72 hr by laboratory-based agar medium bioassay relative to 1,8-Cineole; assay type: functional; procedure, shortened: as §1
Radish [33] = experiment: Pre-emergence herbicidal activity against Raphanus sativus var.Long scarlet (radish) seeds assessed as seed germination inhibition at 1 mol/l at 25 degC after 72 hr by laboratory-based agar medium bioassay; assay type: functional, organism-based; procedure, shortened: as §2
Radish [34] = experiment: Pre-emergence herbicidal activity against Raphanus sativus var.Long scarlet (radish) seeds assessed as root growth inhibition at 25 degC after 72 hr by laboratory-based agar medium bioassay; assay type: functional, organism-based; procedure, shortened: as §2
Radish [35] = experiment: Pre-emergence herbicidal activity against Raphanus sativus var.Long scarlet (radish) seeds assessed as shoot growth inhibition at 25 degC after 72 hr by laboratory-based agar medium bioassay; assay type: functional, organism-based; procedure, shortened: as §2
Lolium rigidum [36] = experiment: Pre-emergence herbicidal activity against Lolium rigidum seeds assessed as shoot growth inhibition at 0.001 to 0.01 mol/l at 25 degC after 72 hr by laboratory-based agar medium bioassay; assay type: functional, organism-based; procedure, shortened: as §2

Cc1ccccc1CO[C@@H]1C[C@@]2(C(C)C)CCC1(C)O2 [CINMETHYLIN]
Ratio (Radish [1]): 0.8
Activity (Radish [2]): 0.0001 mol/L
Activity (Radish [3]): 0.01 mol/L
Activity (Radish [4]): 85.7%
Ratio (Radish [5]): 1
Activity (Radish [6]): inactive
Ratio (Radish [7]): 0.4
Activity (Radish [8]): 62.5%
Activity (Radish [9]): 1 mol/L
Activity (Radish [10]): 36.5%

CC12CCC(CC1)C(C)(C)O2 [EUCALYPTOL]
Activity (Lolium rigidum [11]): 0.1 mol/L
Activity (Radish [12]): 37.1%
Activity (Radish [13]): 0.1 mol/L
Activity (Radish [14]): 64.7%
Activity (Lolium rigidum [15]): 30.2%
Activity (Lolium rigidum [16]): 0.1 mol/L
Activity (Radish [17]): 1 mol/L
Activity (Radish [18]): 1 mol/L
Activity (Lolium rigidum [19]): 28.4%
Activity (Radish [20]): 34.1%
Activity (Lolium rigidum [21]): 22.4%
Activity (Lolium rigidum [22]): 0.1 mol/L

CC(C)[C@]12CC[C@@](C)(O1)[C@H](OC(=O)c1ccccc1)C2 (racemic) [2-exo-benzoxy-1,4-cineole]
Activity (Lolium rigidum [23]): 28%
Ratio (Radish [1]): 0.7
Ratio (Lolium rigidum [24]): 0.7
Activity (Radish [2]): 0.01 mol/L
Ratio (Lolium rigidum [25]): 1.2
Activity (Lolium rigidum [26]): 0.0001 mol/L
Activity (Radish [3]): 0.01 mol/L
Activity (Lolium rigidum [27]): 0.0001 mol/L
Activity (Lolium rigidum [28]): 0.1 mol/L
Activity (Lolium rigidum [29]): 23.7%
Activity (Radish [4]): 82.9%
Activity (Lolium rigidum [30]): 46.3%
Ratio (Radish [5]): 1
Ratio (Radish [7]): 0.4
Activity (Radish [8]): 64%
Activity (Radish [9]): inactive
Activity (Radish [31]): inactive
Ratio (Lolium rigidum [32]): 0.8
Activity (Radish [10]): 54.7%

CCCCCC(=O)O[C@@H]1C[C@@]2(C(C)C)CC[C@@]1(C)O2 (racemic) [2-Exo-hexoxy-1,4-cineole]
Activity (Radish [33]): inactive

CC(C)(C)CC(=O)O[C@H]1C[C@@]2(C)CC[C@H]1C(C)(C)O2 (racemic) [3-exo-t-butylacetoxy-1,8-cineole]
Activity (Lolium rigidum [23]): 64.9%
Ratio (Radish [1]): 0.5
Ratio (Lolium rigidum [24]): 0.3
Activity (Radish [2]): inactive
Ratio (Lolium rigidum [25]): 0.6
Activity (Lolium rigidum [26]): 0.01 mol/L
Activity (Radish [3]): inactive
Activity (Lolium rigidum [27]): 0.001 mol/L
Activity (Lolium rigidum [28]): 0.1 mol/L
Activity (Lolium rigidum [29]): 44.8%
Activity (Radish [4]): 31.4%
Activity (Lolium rigidum [30]): 97.8%
Ratio (Radish [5]): 0.7
Ratio (Radish [7]): 1.1
Activity (Radish [34]): inactive
Activity (Radish [8]): 90.9%
Activity (Radish [9]): 0.1 mol/L
Ratio (Lolium rigidum [32]): 0.3
Activity (Radish [10]): 72.5%
Activity (Radish [35]): inactive

CC12CCC(C(=O)C1)C(C)(C)O2 (racemic) [3-oxo-1,8-cineole]
Activity (Lolium rigidum [36]): inactive
Activity (Lolium rigidum [23]): 18.9%
Ratio (Radish [1]): 1.8
Ratio (Lolium rigidum [24]): 0.9
Activity (Radish [2]): 0.01 mol/L
Ratio (Lolium rigidum [25]): 1.6
Activity (Lolium rigidum [26]): 0.1 mol/L
Activity (Radish [3]): 0.01 mol/L
Activity (Lolium rigidum [27]): 0.0001 mol/L
Activity (Lolium rigidum [28]): 0.1 mol/L
Activity (Lolium rigidum [29]): 18.2%
Activity (Radish [4]): 10%
Activity (Lolium rigidum [30]): 33.3%
Ratio (Radish [5]): 2.2
Ratio (Radish [7]): 3.4
Activity (Radish [8]): 29.3%
Activity (Radish [9]): 0.01 mol/L
Ratio (Lolium rigidum [32]): 1.2
Activity (Radish [10]): 20.5%
